For two compounds, Kb, Activity and Papp B→A results are on record in ChEMBL document CHEMBL5096209, “Structure-Activity Studies of 3,9-Diazaspiro[5.5]undecane-Based γ-Aminobutyric Acid Type A Receptor Antagonists with Immunomodulatory Effect” (J Med Chem, 2021).

As a reminder, the Kb is the equilibrium dissociation constant of an antagonist, usually derived from a functional assay. Broadly, the Papp B→A is how fast a substance crosses the layer from the basolateral side.

The species entered for one series is Homo sapiens. Put plainly: Binding affinity to GABA receptor (unknown origin) assessed as equilibrium binding constant by schild plot analysis. The settings on record: filed as antagonist.
In the next series the test system is CD4+ve Th. Put plainly: Induction of cell proliferation of human CD4+ve Th cells at 50 uM measured after 96 hrs in presence of alprazolam by flow cytometry analysis relative to control. Type of series: functional. Summed up:
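Human PBMC from leukocyte cones were CFSE-stained (5 μM) and held at high density overnight. They were then stimulated with soluble anti-CD3 OKT3 (100 pg/mL) plus alprazolam 33 μM, with test compound at 50 μM, for 96 h. CD4+/CD8+ proliferation was measured by CFSE dilution on flow cytometry, at least six independent experiments.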

Series [1] is described as follows: Apparent permeability of compound across basolateral to apical side in MDCK cells. Particulars: dog. It is filed as ADME, cell-based, Canis lupus familiaris. The method, boiled down:
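MDR1-transfected MDCK monolayers, 0.5 μM test compound added apically or basally. Bidirectional apparent permeability measured in triplicate. Efflux ratio is B→A permeability divided by A→B permeability.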

Series [2] relates to CD4-positive T cell (mouse). Kind of series: Induction of cell proliferation of mouse CD4+ve Th cells at 50 uM measured after 48 hrs in presence of alprazolam by flow cytometry analysis relative to control. A general note: Flow cytometry measures light scatter and fluorescence of single cells or particles in a stream.

Calls of active or inactive are those of the source. No cut-off for these calls is given here.

Turning to `O=C(Nc1cccc(C(=O)N2CCC3(CCNCC3)CC2)c1)c1cccs1`, the Kb in the series filed under Homo sapiens was 6.9 nM.
As for `Cc1cccc(C(=O)N2CCC3(CCNCC3)CC2)c1`, in the series with CD4+ve Th, the Activity is 20%. For the same compound, the Papp B→A in series [1] was determined as 15 ×10⁻⁶ cm/s. Besides, the outcome in series [2] was Active.
